Data as given in ChEMBL document CHEMBL3259588, “Anti-inflammatory drimane sesquiterpene lactones from an Aspergillus species” (Bioorg Med Chem, 2014).
Calls of active or inactive are those of the source. No cut-off for these calls is given here.

Tests used:
Assay type in all cases: cell-based
DLD-1 [1] = experiment: Inhibition of TNF-alpha/IFN-gamma/IL-1beta-induced human CXCL10 (972 bp) promoter activity expressed in human DLD1 cells assessed as reduction in IL1-beta expression pretreated at 131.5 uM for 1 hr prior to 16 hrs cytokine challenge by proteome profiling method relative to untreated-control
Procedure, shortened: (§1)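 DLD-1 starved 16 h in 0.5% FCS, seeded 5×10^6 cells/mL, pretreated 1 h with compound, then stimulated 16 h with 10 ng/mL TNF-α, 10 ng/mL IFN-γ, 5 ng/mL IL-1β. Supernatant cytokines/chemokines detected on Human Cytokine Array Panel A antibody array.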

DLD-1 [2] = experiment: Inhibition of TNF-alpha/IFN-gamma/IL-1beta-induced human CXCL10 (972 bp) promoter activity expressed in human DLD1 cells assessed as reduction in CXCL10 expression pretreated at 131.5 uM for 1 hr prior to 16 hrs cytokine challenge by proteome profiling method relative to untreated-control; procedure, shortened: as §1
DLD-1 [3] = experiment: Inhibition of TNF-alpha/IFN-gamma/IL-1beta-induced human CXCL10 (972 bp) promoter activity expressed in human DLD1 cells assessed as reduction in MIF expression pretreated at 131.5 uM for 1 hr prior to 16 hrs cytokine challenge by proteome profiling method relative to untreated-control; procedure, shortened: as §1
[4] = biological target: T1, Nuclear factor NF-kappa-B complex (Homo sapiens) (UniProt Q00653+P19838+Q04206); experiment: Inhibition of NF-kappaB (unknown origin) expressed human DLD1 cells assessed as reduction in iNOS gene expression pretreated at 67.75 uM for 1 hr by RT-PCR method relative to untreated-control; conditions: DLD-1
T1 sequence (P19838 whole entry, looked up): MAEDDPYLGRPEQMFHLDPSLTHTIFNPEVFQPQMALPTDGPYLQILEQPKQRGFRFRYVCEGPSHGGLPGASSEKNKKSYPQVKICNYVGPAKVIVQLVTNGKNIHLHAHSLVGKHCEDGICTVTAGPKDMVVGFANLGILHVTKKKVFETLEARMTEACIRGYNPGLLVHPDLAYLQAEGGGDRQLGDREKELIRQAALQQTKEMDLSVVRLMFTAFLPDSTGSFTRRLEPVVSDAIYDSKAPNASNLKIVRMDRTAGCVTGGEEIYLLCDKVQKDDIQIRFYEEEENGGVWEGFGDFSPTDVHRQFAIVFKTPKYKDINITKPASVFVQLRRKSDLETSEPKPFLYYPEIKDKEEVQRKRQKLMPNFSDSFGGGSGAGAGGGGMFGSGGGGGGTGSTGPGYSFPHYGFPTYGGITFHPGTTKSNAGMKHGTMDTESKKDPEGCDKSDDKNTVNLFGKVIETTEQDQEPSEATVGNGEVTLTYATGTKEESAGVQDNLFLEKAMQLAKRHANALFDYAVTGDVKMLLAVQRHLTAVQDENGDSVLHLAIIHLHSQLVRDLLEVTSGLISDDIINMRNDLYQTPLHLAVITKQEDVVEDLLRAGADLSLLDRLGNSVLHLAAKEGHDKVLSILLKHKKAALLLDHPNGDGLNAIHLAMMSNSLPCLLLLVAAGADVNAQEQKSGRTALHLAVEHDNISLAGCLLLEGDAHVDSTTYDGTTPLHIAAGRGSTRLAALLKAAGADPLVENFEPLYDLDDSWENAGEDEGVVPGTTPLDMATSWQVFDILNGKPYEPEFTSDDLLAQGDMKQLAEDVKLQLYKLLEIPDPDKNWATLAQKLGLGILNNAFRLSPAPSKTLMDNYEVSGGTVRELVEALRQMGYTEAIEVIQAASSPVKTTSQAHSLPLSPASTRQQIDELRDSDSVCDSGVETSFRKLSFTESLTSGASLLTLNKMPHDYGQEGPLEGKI
T1 sequence (Q00653 whole entry, looked up): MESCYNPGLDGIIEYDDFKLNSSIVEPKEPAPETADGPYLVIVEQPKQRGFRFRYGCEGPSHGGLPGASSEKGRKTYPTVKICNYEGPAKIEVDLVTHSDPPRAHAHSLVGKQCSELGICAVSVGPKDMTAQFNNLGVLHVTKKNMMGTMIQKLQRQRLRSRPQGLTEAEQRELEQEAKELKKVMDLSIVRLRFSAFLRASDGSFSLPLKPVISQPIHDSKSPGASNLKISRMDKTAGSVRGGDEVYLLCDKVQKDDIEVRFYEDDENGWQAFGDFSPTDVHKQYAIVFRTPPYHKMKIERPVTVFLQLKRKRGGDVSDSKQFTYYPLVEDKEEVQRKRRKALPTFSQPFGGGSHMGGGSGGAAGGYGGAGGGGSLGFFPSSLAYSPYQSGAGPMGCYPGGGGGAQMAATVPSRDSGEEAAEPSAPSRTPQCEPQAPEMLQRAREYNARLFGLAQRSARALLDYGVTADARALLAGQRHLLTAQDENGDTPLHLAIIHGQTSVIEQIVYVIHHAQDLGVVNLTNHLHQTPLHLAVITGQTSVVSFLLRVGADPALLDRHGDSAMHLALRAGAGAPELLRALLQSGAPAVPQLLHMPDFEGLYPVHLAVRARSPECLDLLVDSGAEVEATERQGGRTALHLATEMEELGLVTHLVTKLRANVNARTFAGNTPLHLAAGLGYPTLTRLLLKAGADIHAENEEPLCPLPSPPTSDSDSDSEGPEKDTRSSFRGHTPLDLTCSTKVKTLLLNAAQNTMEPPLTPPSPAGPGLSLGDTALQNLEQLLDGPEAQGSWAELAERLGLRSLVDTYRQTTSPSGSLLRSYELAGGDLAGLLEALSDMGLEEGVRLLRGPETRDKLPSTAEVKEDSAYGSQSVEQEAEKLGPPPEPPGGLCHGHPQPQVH
T1 sequence (Q04206 whole entry, looked up): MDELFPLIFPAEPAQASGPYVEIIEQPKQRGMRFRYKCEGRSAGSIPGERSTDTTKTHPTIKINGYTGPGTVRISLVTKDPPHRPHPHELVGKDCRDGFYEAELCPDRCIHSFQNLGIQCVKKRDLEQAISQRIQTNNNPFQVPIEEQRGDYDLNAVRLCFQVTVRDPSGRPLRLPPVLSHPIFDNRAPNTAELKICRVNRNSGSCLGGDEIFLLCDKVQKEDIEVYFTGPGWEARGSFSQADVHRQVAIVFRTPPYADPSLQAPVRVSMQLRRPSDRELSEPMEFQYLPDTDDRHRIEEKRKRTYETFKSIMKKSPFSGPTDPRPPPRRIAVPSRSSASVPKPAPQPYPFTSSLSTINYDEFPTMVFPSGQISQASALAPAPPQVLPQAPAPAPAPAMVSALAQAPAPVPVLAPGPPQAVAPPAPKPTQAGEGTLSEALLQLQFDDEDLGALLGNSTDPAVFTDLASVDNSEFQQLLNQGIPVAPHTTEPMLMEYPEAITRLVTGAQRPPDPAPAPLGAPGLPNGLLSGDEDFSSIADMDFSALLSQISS
Procedure, shortened: (§2)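 DLD-1 seeded 5×10^5 cells/mL, grown 24 h, starved 16 h in 0.5% FCS, pretreated with compound 1 h, then stimulated with 10 ng/mL TNF-α, 10 ng/mL IFN-γ, 5 ng/mL IL-1β for 5 h. tnf-α, il-1β, inos mRNA by two-step qRT-PCR, Pfaffl relative quantification, normalised to gapdh; stimulated-untreated control = 100%. Mean ± SEM, three independent experiments.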

[5] = biological target: T1, Nuclear factor NF-kappa-B complex (Homo sapiens); experiment: Inhibition of NF-kappaB (unknown origin) expressed human DLD1 cells assessed as reduction in IL1-beta gene expression pretreated at 67.75 uM for 1 hr by RT-PCR method relative to untreated-control; conditions: DLD-1; procedure, shortened: as §2
DLD-1 [6] = experiment: Inhibition of TNF-alpha/IFN-gamma/IL-1beta-induced human CXCL10 (972 bp) promoter activity expressed in human DLD1 cells assessed as reduction in TNF-alpha expression pretreated at 131.5 uM for 1 hr prior to 16 hrs cytokine challenge by proteome profiling method relative to untreated-control; procedure, shortened: as §1
[7] = biological target: T1, Nuclear factor NF-kappa-B complex (Homo sapiens); experiment: Inhibition of NF-kappaB (unknown origin) expressed human DLD1 cells assessed as reduction in TNF-alpha gene expression pretreated at 67.75 uM for 1 hr by RT-PCR method relative to untreated-control; conditions: DLD-1; procedure, shortened: as §2
DLD-1 [8] = experiment: Inhibition of TNF-alpha/IFN-gamma/IL-1beta-induced human CXCL10 (972 bp) promoter activity expressed in human DLD1 cells assessed as CXCL10 gene expression at 131.5 uM after 5 hrs by RT-PCR method relative to untreated-control
Procedure, shortened: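 Cells starved 16 h (0.5% FCS), compound pretreatment 1 h, then TNF-α 10 ng/mL/IFN-γ 10 ng/mL/IL-1β 5 ng/mL for 5 h. Total RNA analysed by two-step qRT-PCR for cxcl10, gapdh-corrected (Pfaffl); induced vs uninduced and treated-induced vs untreated-induced (100%).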

[9] = biological target: T2, Signal transducer and activator of transcription 1-alpha/beta (Homo sapiens) (UniProt P42224); experiment: Inhibition of Stat1 (unknown origin) expressed in human DLD1 cells assessed as reduction in iNOS gene expression pretreated at 67.75 uM for 1 hr by RT-PCR method relative to untreated-control; conditions: DLD-1; procedure, shortened: as §2
T2 sequence (whole entry): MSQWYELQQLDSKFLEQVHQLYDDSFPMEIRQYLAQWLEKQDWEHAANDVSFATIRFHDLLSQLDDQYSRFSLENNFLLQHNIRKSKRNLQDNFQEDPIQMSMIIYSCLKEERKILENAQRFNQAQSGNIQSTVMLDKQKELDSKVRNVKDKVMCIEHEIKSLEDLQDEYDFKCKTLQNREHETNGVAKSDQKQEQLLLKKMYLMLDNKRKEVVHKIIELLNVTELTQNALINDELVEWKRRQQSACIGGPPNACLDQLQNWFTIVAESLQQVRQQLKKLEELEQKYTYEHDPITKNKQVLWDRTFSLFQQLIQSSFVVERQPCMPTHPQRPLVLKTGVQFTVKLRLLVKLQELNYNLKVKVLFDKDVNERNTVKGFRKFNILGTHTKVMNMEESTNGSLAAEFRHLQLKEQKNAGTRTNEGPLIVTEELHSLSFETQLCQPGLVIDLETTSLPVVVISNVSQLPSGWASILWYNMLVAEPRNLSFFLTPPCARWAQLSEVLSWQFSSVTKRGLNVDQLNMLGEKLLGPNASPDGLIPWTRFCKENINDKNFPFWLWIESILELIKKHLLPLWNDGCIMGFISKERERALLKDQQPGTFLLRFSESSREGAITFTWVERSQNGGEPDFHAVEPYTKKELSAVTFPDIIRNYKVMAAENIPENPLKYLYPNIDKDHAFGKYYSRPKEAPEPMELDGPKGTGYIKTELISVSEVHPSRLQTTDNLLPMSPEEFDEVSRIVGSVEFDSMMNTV

[10] = Cytotoxicity against human DLD1 cells up to 158 uM after 48 hrs by XTT assay; conditions: dld-1, 48 h
Procedure, shortened: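 DLD-1 cells (RPMI 1640, 25 mM HEPES, 10% FCS, 37 °C, 5% CO2) exposed to compound for 48 h; viability read as XTT reduction to coloured formazan.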

[11] = biological target: T2, Signal transducer and activator of transcription 1-alpha/beta (Homo sapiens); experiment: Inhibition of Stat1 (unknown origin) expressed human DLD1 cells assessed as reduction in TNF-alpha gene expression pretreated at 67.75 uM for 1 hr by RT-PCR method relative to untreated-control; conditions: DLD-1; procedure, shortened: as §2
DLD-1 [12] = experiment: Inhibition of TNF-alpha/IFN-gamma/IL-1beta-induced human CXCL10 (972 bp) promoter activity expressed in human DLD1 cells assessed as reduction in IL8 expression pretreated at 131.5 uM for 1 hr prior to 16 hrs cytokine challenge by proteome profiling method relative to untreated-control; procedure, shortened: as §1
[13] = (§3) Inhibition of TNF-alpha/IFN-gamma/IL-1beta-induced human CXCL10 (972 bp) promoter activity expressed in human DLD1 cells after 24 hrs by luciferase reporter assay; conditions: DLD-1, 24 h
Procedure, shortened: (§4)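 DLD-1 in 24-well plates, switched to 0.5% FCS without antibiotics a day before lipofection (Lipofectamine 2000, 0.8 µg plasmid) with 972 bp CXCL10 promoter, NF-κB, GAS/Stat1 or ISRE luciferase reporters plus pRL-CMV. Stimulated 24 h with 10 ng/mL TNF-α, 10 ng/mL IFN-γ, 5 ng/mL IL-1β ± compound; Dual-Glo firefly/Renilla read. Stimulation-only = 100%; mean ± SEM, ≥3 experiments.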

DLD-1 [14] = experiment: as §3; procedure, shortened: as §4
DLD-1 [15] = experiment: Inhibition of TNF-alpha/IFN-gamma/IL-1beta-induced human CXCL10 (972 bp) promoter activity expressed in human DLD1 cells assessed as reduction in CXCL1 expression pretreated at 131.5 uM for 1 hr prior to 16 hrs cytokine challenge by proteome profiling method relative to untreated-control; procedure, shortened: as §1
[16] = Inhibition of TNF-alpha/IFN-gamma/IL-1beta-induced human CXCL10 (972 bp) promoter activity expressed in human DLD1 cells after 24 hrs by […]-driven luciferase reporter assay; conditions: DLD-1, 24 h; procedure, shortened: as §4
[17] = biological target: T2, Signal transducer and activator of transcription 1-alpha/beta (Homo sapiens); experiment: Inhibition of Stat1 (unknown origin)-induced human CXCL10 (972 bp) promoter activity expressed in TNF-alpha/IFN-gamma/IL-1beta-stimulated human DLD1 cells after 24 hrs by luciferase reporter assay; conditions: DLD-1; procedure, shortened: as §4
[18] = biological target: T2, Signal transducer and activator of transcription 1-alpha/beta (Homo sapiens); experiment: Inhibition of Stat1 (unknown origin) expressed human DLD1 cells assessed as reduction in IL1-beta gene expression pretreated at 67.75 uM for 1 hr by RT-PCR method relative to untreated-control; conditions: DLD-1; procedure, shortened: as §2
DLD-1 [19] = experiment: Inhibition of TNF-alpha/IFN-gamma/IL-1beta-induced human CXCL10 (972 bp) promoter activity expressed in human DLD1 cells assessed as reduction in IL-27 expression pretreated at 131.5 uM for 1 hr prior to 16 hrs cytokine challenge by proteome profiling method relative to untreated-control; procedure, shortened: as §1

- inhibition [4]: Active
- inhibition [5]: Active
- inhibition [7]: Active
- inhibition [9]: Active
- inhibition [11]: Active
- IC50 [13]: 55 µM
- IC50 [16]: 49 µM
- inhibition [17]: Dose-dependent effect
- inhibition [18]: Active
Structure (SMILES): CCCCCC(=O)O[C@@H]1C=C2COC(=O)[C@]2(O)[C@@]2(C)[C@H](O)CCC(C)(C)[C@H]12
- inhibition (DLD-1 [1]): Active
- inhibition (DLD-1 [2]): Active
- inhibition (DLD-1 [3]): Active
- inhibition (DLD-1 [6]): Active
- inhibition (DLD-1 [8]): Active
- Activity [10]: Non-toxic
- inhibition (DLD-1 [12]): Active
- inhibition (DLD-1 [14]): Dose-dependent effect
- inhibition (DLD-1 [15]): Active
- inhibition (DLD-1 [19]): Active
